Test results taken from ChEMBL document CHEMBL1155468, “Syntheses and evaluation of anticonvulsant profile and teratogenicity of novel amide derivatives of branched aliphatic carboxylic acids with 4-aminobenzensulfonamide” (J Med Chem, 2010).
Active and inactive are the calls of the source. No cut-off for these calls is given here.

Assays:
[1] = test system: Mus musculus; assay: Teratogenic effect in SWV mouse assessed as fetuses with neural tube deffects at 294 mg/kg, ip administered on morning of day 8 of gestation; type: toxicity, organism-based; parameters: dose 294 mg/kg, route intraperitoneal; details: in vivo
In short: (§1)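 Two-month-old nulligravid SWV females were mated overnight and checked for vaginal plugs the next morning; gestation onset was set at 10 p.m. the previous night. On gestation day 8.5, each dam received a single ip injection (0.55-2.7 mmol/kg range) or vehicle (25% aqueous Cremophor EL) at 10 μL/g body weight. Litters were scored for implants, resorptions, live and dead fetuses, and fetuses with neural tube defects.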

[2] = test system: Mus musculus; assay: Anticonvulsant activity in CF1 albino mouse assessed as inhibition of maximal electroshock-induced seizures at 30 mg/kg, ip after 0.5 hrs; type: functional, organism-based; parameters: dose 30 mg/kg
In short: (§2)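 Test compounds suspended in 0.5% methylcellulose and given ip to adult male CF no. 1 albino mice (18-25 g) at 0.01 mL/g body weight before maximal electroshock challenge.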

[3] = test system: Mus musculus; assay: Teratogenic effect in SWV mouse assessed as live fetuses at 729 mg/kg, ip administered on morning of day 8 of gestation; type: toxicity, organism-based; parameters: dose 729 mg/kg, route intraperitoneal; details: in vivo
In short: (§3)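 SWV inbred mice: two-month-old nulligravid females mated overnight with males and checked for vaginal plugs next morning; gestation onset taken as 10 p.m. the previous night. On gestation day 8.5 each dam got one ip injection, 0.55–2.7 mmol/kg, in 25% aqueous Cremophor EL (vehicle controls dosed alike), 10 μL/g body weight. Litters and implants tallied; resorptions and live fetuses reported as counts with percentages.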

[4] = test system: Mus musculus; assay: Anticonvulsant activity in CF1 albino mouse assessed as inhibition of maximal electroshock-induced seizures at 300 mg/kg, ip after 0.5 hrs; type: functional, organism-based; parameters: dose 300 mg/kg; in short: as §2
[5] = test system: Mus musculus; assay: Anticonvulsant activity in CF1 albino mouse assessed as inhibition of maximal electroshock-induced seizures at 30 mg/kg, ip after 4 hrs; type: functional, organism-based; parameters: dose 30 mg/kg; in short: as §2
[6] = test system: Mus musculus; assay: Teratogenic effect in SWV mouse assessed as fetuses with neural tube deffects at 486 mg/kg, ip administered on morning of day 8 of gestation; type: toxicity, organism-based; parameters: dose 486 mg/kg, route intraperitoneal; details: in vivo; in short: as §1
[7] = test system: Mus musculus; assay: Neurotoxicity in CF1 albino mouse assessed as motor impairment at 30 mg/kg, ip after 0.5 hrs; type: toxicity, organism-based; parameters: dose 30 mg/kg, route intraperitoneal; details: in vivo
[8] = test system: Rattus norvegicus; assay: Anticonvulsant activity in Sprague-Dawley rat assessed as inhibition of maximal electroshock-induced seizures at 30 mg/kg, po after 4 hrs
[9] = test system: Mus musculus; assay: Anticonvulsant activity in CF1 albino mouse assessed as inhibition of subcutaneous pentylenetetrazole-induced seizures at 30 mg/kg, ip after 0.5 hrs; type: functional, organism-based; parameters: dose 30 mg/kg
In short: (§4)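 Adult male CF no. 1 albino mice (18-25 g) dosed ip with compound suspended in 0.5% methylcellulose (0.01 mL/g). Convulsant: pentylenetetrazol dissolved in 0.9% saline as a 0.85% solution for mice, given subcutaneously.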

[10] = test system: Mus musculus; assay: Neurotoxicity in CF1 albino mouse assessed as motor impairment at 300 mg/kg, ip after 0.5 hrs; type: toxicity, organism-based; parameters: dose 300 mg/kg, route intraperitoneal; details: in vivo
[11] = test system: Mus musculus; assay: Anticonvulsant activity in CF1 albino mouse assessed as inhibition of subcutaneous pentylenetetrazole-induced seizures at 300 mg/kg, ip after 4 hrs; type: functional, organism-based; parameters: dose 300 mg/kg; in short: as §4
[12] = test system: Mus musculus; assay: Neurotoxicity in CF1 albino mouse assessed as motor impairment at 100 mg/kg, ip after 4 hrs; type: toxicity, organism-based; parameters: dose 100 mg/kg, route intraperitoneal; details: in vivo
[13] = test system: Mus musculus; assay: Anticonvulsant activity in CF1 albino mouse assessed as inhibition of subcutaneous pentylenetetrazole-induced seizures at 30 mg/kg, ip after 4 hrs; type: functional, organism-based; parameters: dose 30 mg/kg; in short: as §4
[14] = test system: Mus musculus; assay: Anticonvulsant activity in CF1 albino mouse assessed as inhibition of subcutaneous pentylenetetrazole-induced seizures at 100 mg/kg, ip after 0.5 hrs; type: functional, organism-based; parameters: dose 100 mg/kg; in short: as §4
[15] = test system: Mus musculus; assay: Neurotoxicity in CF1 albino mouse assessed as motor impairment at 100 mg/kg, ip after 0.5 hrs; type: toxicity, organism-based; parameters: dose 100 mg/kg, route intraperitoneal; details: in vivo
[16] = test system: Mus musculus; assay: Anticonvulsant activity in CF1 albino mouse assessed as inhibition of maximal electroshock-induced seizures at 100 mg/kg, ip after 4 hrs; type: functional, organism-based; parameters: dose 100 mg/kg; in short: as §2
[17] = test system: Mus musculus; assay: Teratogenic effect in SWV mouse assessed as live fetuses at 148 mg/kg, ip administered on morning of day 8 of gestation; type: toxicity, organism-based; parameters: dose 148 mg/kg, route intraperitoneal; details: in vivo; in short: as §1
[18] = test system: Mus musculus; assay: Teratogenic effect in SWV mouse assessed as live fetuses at 294 mg/kg, ip administered on morning of day 8 of gestation; type: toxicity, organism-based; parameters: dose 294 mg/kg, route intraperitoneal; details: in vivo; in short: as §1
[19] = species on record: Rattus norvegicus; assay: Protective index, ratio of TD50 for rat to ED50 for maximal electroshock-induced rat seizure model
[20] = test system: Rattus norvegicus; assay: Anticonvulsant activity in Sprague-Dawley rat assessed as inhibition of maximal electroshock-induced seizures at 30 mg/kg, po after 2 hrs
[21] = test system: Mus musculus; assay: Anticonvulsant activity in CF1 albino mouse assessed as inhibition of subcutaneous pentylenetetrazole-induced seizures at 300 mg/kg, ip after 0.5 hrs; type: functional, organism-based; parameters: dose 300 mg/kg; in short: as §4
[22] = test system: Rattus norvegicus; assay: Anticonvulsant activity in Sprague-Dawley rat assessed as inhibition of maximal electroshock-induced seizures at 30 mg/kg, po after 1 hr
[23] = test system: Mus musculus; assay: Anticonvulsant activity in CF1 albino mouse assessed as inhibition of maximal electroshock-induced seizures at 100 mg/kg, ip after 0.5 hrs; type: functional, organism-based; parameters: dose 100 mg/kg; in short: as §2
[24] = test system: Mus musculus; assay: Anticonvulsant activity in CF1 albino mouse assessed as inhibition of subcutaneous pentylenetetrazole-induced seizures at 100 mg/kg, ip after 4 hrs; type: functional, organism-based; parameters: dose 100 mg/kg; in short: as §4
[25] = test system: Rattus norvegicus; assay: Neurotoxicity in Sprague-Dawley rat assessed as motor impairment at 30 mg/kg, po after 0.25 to 4 hrs; details: in vivo
[26] = test system: Mus musculus; assay: Anticonvulsant activity in CF1 albino mouse assessed as inhibition of maximal electroshock-induced seizures at 300 mg/kg, ip after 4 hrs; type: functional, organism-based; parameters: dose 300 mg/kg; in short: as §2
[27] = test system: Mus musculus; assay: Teratogenic effect in SWV mouse assessed as fetuses with neural tube deffects at 148 mg/kg, ip administered on morning of day 8 of gestation; type: toxicity, organism-based; parameters: dose 148 mg/kg, route intraperitoneal; details: in vivo; in short: as §1
[28] = test system: Mus musculus; assay: Teratogenic effect in SWV mouse assessed as resorptions at 486 mg/kg, ip administered on morning of day 8 of gestation; type: toxicity, organism-based; parameters: dose 486 mg/kg, route intraperitoneal; details: in vivo; in short: as §3
[29] = test system: Mus musculus; assay: Neurotoxicity in CF1 albino mouse assessed as motor impairment at 30 mg/kg, ip after 4 hrs; type: toxicity, organism-based; parameters: dose 30 mg/kg, route intraperitoneal; details: in vivo
[30] = test system: Mus musculus; assay: Teratogenic effect in SWV mouse assessed as fetuses with neural tube deffects at 729 mg/kg, ip administered on morning of day 8 of gestation; type: toxicity, organism-based; parameters: dose 729 mg/kg, route intraperitoneal; details: in vivo; in short: as §1
[31] = test system: Mus musculus; assay: Teratogenic effect in SWV mouse assessed as resorptions at 148 mg/kg, ip administered on morning of day 8 of gestation; type: toxicity, organism-based; parameters: dose 148 mg/kg, route intraperitoneal; details: in vivo; in short: as §3
[32] = test system: Mus musculus; assay: Teratogenic effect in SWV mouse assessed as resorptions at 729 mg/kg, ip administered on morning of day 8 of gestation; type: toxicity, organism-based; parameters: dose 729 mg/kg, route intraperitoneal; details: in vivo; in short: as §3
[33] = test system: Rattus norvegicus; assay: Anticonvulsant activity in po dosed rat assessed as inhibition of maximal electroshock-induced seizures
[34] = test system: Mus musculus; assay: Teratogenic effect in SWV mouse assessed as live fetuses at 486 mg/kg, ip administered on morning of day 8 of gestation; type: toxicity, organism-based; parameters: dose 486 mg/kg, route intraperitoneal; details: in vivo; in short: as §3
[35] = test system: Mus musculus; assay: Neurotoxicity in CF1 albino mouse assessed as motor impairment at 300 mg/kg, ip after 4 hrs; type: toxicity, organism-based; parameters: dose 300 mg/kg, route intraperitoneal; details: in vivo
[36] = test system: Mus musculus; assay: Teratogenic effect in SWV mouse assessed as resorptions at 294 mg/kg, ip administered on morning of day 8 of gestation; type: toxicity, organism-based; parameters: dose 294 mg/kg, route intraperitoneal; details: in vivo; in short: as §3

For `CCC(CC)C(=O)Nc1ccc(S(N)(=O)=O)cc1`, the Activity [1] was 4.5%, the Activity [2] was “Active” and the Activity [3] was 46.8%. The Activity [4] was “Active”, the Activity [5] was “Active” and the Activity [6] was 25.9%. For the same molecule, the Activity [7] was “Non-toxic”, the Activity [8] was “Active” and the Activity [9] was “inactive”. For the same molecule, the Activity [10] was “Non-toxic”, the Activity [11] was “inactive” and the Activity [12] was “Non-toxic”. The Activity [13] was “inactive”, the Activity [14] was “inactive” and the Activity [15] was “Non-toxic”. For the same molecule, the Activity [16] was “Active”, the Activity [17] was 93.3% and the Activity [18] was 84.2%. For the same molecule, the “Ratio TD50/ED50” value [19] was over 50.5, the Activity [20] was “Active” and the Activity [21] was “inactive”. The Activity [22] was “Active”, the Activity [23] was “Active” and the Activity [24] was “inactive”. The Activity [25] was “Non-toxic”, the Activity [26] was “Active” and the Activity [27] was 0.8%. The Activity [28] was 52.1%, the Activity [29] was “Non-toxic” and the Activity [30] was 20.3%. For the same molecule, the Activity [31] was 7.7%, the Activity [32] was 53.2% and the ED50 [33] was 9.9 mg/kg. For the same molecule, the Activity [34] was 47.9%, the Activity [35] was “Non-toxic” and the Activity [36] was 15.8%.
